Source: ChEMBL document CHEMBL1687886, “N-cyclic bay-substituted perylene G-quadruplex ligands have selective antiproliferative effects on cancer cells and induce telomere damage” (J Med Chem, 2011)

Tests used:
Type in all cases: nucleic-acid assay
Nucleic Acid [1] = test: Binding affinity to human 21-TT G-quadruplex DNA structure assessed as first step association constant by electrospray ionization mass spectrometry
How it was run: (§1)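 ESI-MS in 150 mM ammonium acetate; DNA 5 μM final (per duplex or quadruplex unit); ligand at drug/DNA ratios 0.5 to 4. Methanol (15%) added just before injection, after binding equilibrium. K1 and K2 for 1:1 and 2:1 complexes, and % bound DNA, taken from relative peak intensities assuming equal response factors. At least three repeats.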

Nucleic Acid [2] = test: Binding affinity to human 21-TT G-quadruplex DNA structure assessed as second step association constant by electrospray ionization mass spectrometry; how it was run: as §1
Nucleic Acid [3] = test: Binding affinity to human DK66 duplex DNA structure assessed as first step association constant by electrospray ionization mass spectrometry; how it was run: as §1
Nucleic Acid [4] = test: Stabilization of 21-mer human F21T G4-telomeric quadruplex assessed as change in melting temperature at 1 uM by FRET assay
Nucleic Acid [5] = test: Stabilization of human duplex DNA T-loop assessed as change in melting temperature at 1 uM by FRET assay
Nucleic Acid [6] = test: Binding affinity to human 21-TT G-quadruplex DNA structure assessed as bound DNA at 5:5 DNA to drug ratio by electrospray ionization mass spectrometry; how it was run: as §1
Nucleic Acid [7] = test: Binding affinity to human 21-TT G-quadruplex DNA structure assessed as bound DNA at 5:10 DNA to drug ratio by electrospray ionization mass spectrometry; how it was run: as §1
Nucleic Acid [8] = test: Binding affinity to human DK66 duplex DNA structure assessed as bound DNA at 5:20 DNA to drug ratio by electrospray ionization mass spectrometry; how it was run: as §1
Nucleic Acid [9] = test: Binding affinity to human 21-TT G-quadruplex DNA structure at 1:1 DNA to calf thymus DNA ratio by competitive inhibition assay; set-up: concentration or dose not given beside the values
How it was run: (§2)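 ESI-MS competition: quadruplex DNA and ligand each 5 μM final, plus calf thymus DNA at duplex/quadruplex ratios 1 and 5 (by phosphate concentration), in ammonium acetate. Percentage bound quadruplex and normalized bound quadruplex (N%) measured by mass spectrometry. SD over at least three independent experiments.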

Nucleic Acid [10] = test: Binding affinity to human 21-TT G-quadruplex DNA structure at 1:5 DNA to calf thymus DNA ratio by competitive inhibition assay; set-up: concentration or dose not given beside the values; how it was run: as §2

Row | log Ks (Nucleic Acid [1]) | log Ks (Nucleic Acid [2]) | log Ks (Nucleic Acid [3]) | ΔTm (Nucleic Acid [4]) | ΔTm (Nucleic Acid [5]) | Activity (Nucleic Acid [6]) | Activity (Nucleic Acid [7]) | Activity (Nucleic Acid [8]) | Activity (Nucleic Acid [9]) | Activity (Nucleic Acid [10]) | SMILES
1 | 4.7 | 4.8 | 4.2 | 9.3 °C | -0.2 °C | 23% | 34% | 20% | 19% | 14% | O=C1c2ccc3c4c(N5CCCCC5)cc5c6c(ccc(c7c(N8CCCCC8)cc(c2c37)C(=O)N1CCOCCN1CCCCC1)c64)C(=O)N(CCOCCN1CCCCC1)C5=O
2 | 3.9 | – | 3.8 | 5.2 °C | -0.1 °C | – | – | 10% | – | – | CN1CCN(CCOCCN2C(=O)c3ccc4c5c(N6CCCCC6)cc6c7c(ccc(c8c(N9CCCCC9)cc(c3c48)C2=O)c75)C(=O)N(CCOCCN2CCN(C)CC2)C6=O)CC1
3 | 4.6 | 4.8 | 3.7 | 12.9 °C | -0.4 °C | 13% | 37% | 9% | – | – | CNCCOCCN1C(=O)c2ccc3c4c(N5CCCCC5)cc5c6c(ccc(c7c(N8CCCCC8)cc(c2c37)C1=O)c64)C(=O)N(CCOCCNC)C5=O
4 | 4.8 | 4.8 | 3.8 | 13.1 °C | 0.1 °C | 20% | 30% | 11% | – | – | O=C1c2ccc3c4c(N5CCCCC5)cc5c6c(cc(N7CCCCC7)c(c7ccc(c2c37)C(=O)N1CCOCCN1CCCCC1)c64)C(=O)N(CCOCCN1CCCCC1)C5=O
